Source: ChEMBL document CHEMBL4732088, “Identification and optimization of piperlongumine analogues as potential antioxidant and anti-inflammatory agents via activation of Nrf2” (Eur J Med Chem, 2021)
The source made the active and inactive calls. No cut-off for these calls is given here.

What was measured:
PC-12 [1] = assay: (§1) Prevention of H2O2-induced calcium overload in rat PC12 cells assessed as reduction in intracellular free calcium by measuring mean fluorescence intensity at 5 uM pretreated with compound followed by H2O2 addition measured after 24 hrs by Fluo-3AM based fluorescence assay (reference value: 17791.36%); assay type: functional
PC-12 [2] = assay: Protection against 6-OHDA-induced apoptosis in rat PC12 cells assessed as viable cells at 10 uM incubated for 24 hrs by annexin V FITC/propidium iodide staining based flow cytometry (reference value: 72.0 %); assay type: functional; settings: read-out: Activity
PC-12 [3] = assay: Protection against H2O2-induced mitochondrial dysfunction in rat PC12 cells assessed as change in mitochondrial membrane potential at 20 uM pretreated with compound followed by H2O2 addition by JC-1 staining based flow cytometry (reference value: 78.7 %); assay type: functional
In short: (§2)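 Mitochondrial membrane potential in PC12 cells pretreated with compound (5, 10, 20 μM), then exposed to H₂O₂ (200 μM) or 6-OHDA (150 μM). JC-1 staining, red-to-green fluorescence shift read by flow cytometry. Mean ± SD, n = 3.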

BV-2 [4] = assay: Antiinflammatory activity in mouse BV2 cells transfected with control siRNA assessed as inhibition of LPS-induced IL-6 production at 20 uM pretreated with compound followed by LPS stimulation for 18 hrs
PC-12 [5] = assay: Protection against 6-OHDA-induced mitochondrial dysfunction in rat PC12 cells assessed as change in mitochondrial membrane potential at 10 uM pretreated with compound followed by 6-OHDA addition by JC-1 staining based flow cytometry (reference value: 73.2 %); assay type: functional; in short: as §2
[6] = biological target: T1, Nuclear factor erythroid 2-related factor 2 (Mus musculus) (UniProt Q60795); assay: Activation of Nrf2 in mouse BV2 cells assessed as upregulation of HO-1 protein expression after 24 hrs by Western blot analysis; assay type: cell-based; settings: BV-2, filed as activator, dose 5-20 µM
T1 sequence (whole entry): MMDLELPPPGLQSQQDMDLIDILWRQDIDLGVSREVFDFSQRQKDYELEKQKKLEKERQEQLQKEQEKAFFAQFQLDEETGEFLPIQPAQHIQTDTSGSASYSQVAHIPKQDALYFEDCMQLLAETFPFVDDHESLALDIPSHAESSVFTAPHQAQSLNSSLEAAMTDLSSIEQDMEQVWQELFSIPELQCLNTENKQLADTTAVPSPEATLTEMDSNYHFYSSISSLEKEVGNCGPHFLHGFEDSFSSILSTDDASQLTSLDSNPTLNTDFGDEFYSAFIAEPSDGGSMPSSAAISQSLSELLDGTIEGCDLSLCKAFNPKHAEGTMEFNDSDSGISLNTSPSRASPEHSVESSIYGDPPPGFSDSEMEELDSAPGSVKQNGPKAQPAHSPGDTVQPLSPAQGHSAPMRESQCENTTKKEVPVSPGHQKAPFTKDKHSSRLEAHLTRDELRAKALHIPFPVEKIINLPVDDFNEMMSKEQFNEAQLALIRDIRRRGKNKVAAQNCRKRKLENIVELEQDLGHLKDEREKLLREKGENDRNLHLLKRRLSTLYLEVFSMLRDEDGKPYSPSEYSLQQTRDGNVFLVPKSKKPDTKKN
In short: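 BV2 microglia exposed to compound for 24 h over a concentration series; Nrf2, NQO1, HO-1, TrxR1, GCLM and GCLC protein levels read by Western blot.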

PC-12 [7] = assay: as §1, with “10” for “5”; assay type: functional
PC-12 [8] = assay: Protection against H2O2-induced apoptosis in rat PC12 cells assessed as necrotic cells at 20 uM incubated for 24 hrs by annexin V FITC/propidium iodide staining based flow cytometry (reference value: 0.6 %); assay type: functional
PC-12 [9] = assay: Neuroprotective activity against 6-OHDA-induced apoptosis in rat PC12 cells assessed as reduction in apoptotic nuclei at 5 to 20 uM pretreated with compound followed by Hoechst 33342 staining based fluorescence microscopy analysis; settings: dose 5-20 µM
PC-12 [10] = assay: Cytoprotective activity against H2O2-induced neurotoxicity in rat PC12 cells assessed as reduction in LDH release at 5 to 20 uM preincubated for 24 hrs followed by H2O2 treatment by LDH assay; assay type: functional, cell-based; settings: dose 5-20 µM
In short: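 PC12 cells pretreated with compound (5, 10, 20 μM) for 24 h, then H₂O₂ or 6-OHDA; membrane damage read as LDH leakage; mean ± SD of three independent experiments.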

[11] = biological target: T2, Nuclear factor erythroid 2-related factor 2 (Rattus norvegicus) (UniProt O54968); assay: Induction of Nrf2 translocation from cytoplasm to nucleus in rat PC12 cells at 20 uM after 6 hrs by Western blot analysis; assay type: cell-based; settings: PC-12, filed as activator
T2 sequence (whole entry): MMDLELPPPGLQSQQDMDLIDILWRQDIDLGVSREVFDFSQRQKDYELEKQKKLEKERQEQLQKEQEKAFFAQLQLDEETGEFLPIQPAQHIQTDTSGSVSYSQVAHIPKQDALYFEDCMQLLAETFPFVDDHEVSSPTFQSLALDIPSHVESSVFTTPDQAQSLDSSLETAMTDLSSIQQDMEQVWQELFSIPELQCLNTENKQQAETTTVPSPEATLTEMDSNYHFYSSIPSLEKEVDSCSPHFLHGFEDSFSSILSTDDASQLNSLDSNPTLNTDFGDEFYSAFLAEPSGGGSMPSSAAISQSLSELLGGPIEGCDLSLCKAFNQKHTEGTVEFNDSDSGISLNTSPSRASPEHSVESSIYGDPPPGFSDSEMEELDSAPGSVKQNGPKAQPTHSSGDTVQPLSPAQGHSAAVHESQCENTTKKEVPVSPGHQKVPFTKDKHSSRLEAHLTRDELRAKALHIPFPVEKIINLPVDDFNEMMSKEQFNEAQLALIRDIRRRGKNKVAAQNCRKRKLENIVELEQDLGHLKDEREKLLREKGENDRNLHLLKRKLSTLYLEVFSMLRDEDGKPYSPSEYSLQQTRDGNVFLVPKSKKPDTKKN
In short: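 PC12 cells given compound; nuclear and cytoplasmic fractions probed for Nrf2 by Western blot across a time course up to and beyond 6 h.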

PC-12 [12] = assay: Protection against H2O2-induced mitochondrial dysfunction in rat PC12 cells assessed as change in mitochondrial membrane potential at 10 uM pretreated with compound followed by H2O2 addition by JC-1 staining based flow cytometry (reference value: 78.7 %); assay type: functional; in short: as §2
BV-2 [13] = assay: Antiinflammatory activity in mouse BV2 cells transfected with control siRNA assessed as reduction in LPS-induced NO production at 20 uM pretreated with compound followed by LPS stimulation for 18 hrs
PC-12 [14] = assay: Protection against 6-OHDA-induced apoptosis in rat PC12 cells assessed as viable cells at 20 uM incubated for 24 hrs by annexin V FITC/propidium iodide staining based flow cytometry (reference value: 72.0 %); assay type: functional; settings: read-out: Activity
PC-12 [15] = assay: Protection against H2O2-induced apoptosis in rat PC12 cells assessed as late apoptotic cells at 5 uM incubated for 24 hrs by annexin V FITC/propidium iodide staining based flow cytometry (reference value: 16.2 %); assay type: functional
[16] = biological target: T2, Nuclear factor erythroid 2-related factor 2 (Rattus norvegicus); assay: Activation of Nrf2 in rat PC12 cells assessed as increase in TrxR1 protein level at 20 uM after 24 hrs by Western blot analysis; assay type: cell-based; settings: PC-12, filed as activator

Compound: CCN(C)C(=O)N1CCN(C(=O)/C=C/c2ccc(F)cc2)C1=O
- Flu intensity (PC-12 [1]): 8721.73
- viability at 10 µM (PC-12 [2]): 85.4%
- Activity (PC-12 [3]): 92.8%
- Activity (BV-2 [4]): Active
- Activity (PC-12 [5]): 83.6%
- Activity [6]: Dose-dependent effect
- Flu intensity (PC-12 [7]): 7793.41
- Activity (PC-12 [8]): 0.3%
- Activity (PC-12 [9]): Active
- Activity (PC-12 [10]): Active
- Activity [11]: Active
- Activity (PC-12 [12]): 90.2%
- Activity (BV-2 [13]): Active
- viability at 20 µM (PC-12 [14]): 89%
- Activity (PC-12 [15]): 9.9%
- Activity [16]: Active
